Results from ChEMBL document CHEMBL3286338, “SAR studies on hydropentalene derivatives--Important core units of biologically active tetramic acid macrolactams and ptychanolides” (Bioorg Med Chem, 2014).
Activity calls are given as the source filed them. No cut-off for these calls is given here.

Assays:
Tubulin (Sus scrofa) = Tubulin (Sus scrofa) (UniProt P02554+P02550); assay: Inhibition of porcine tubulin polymerization at 500 ug/ml by fluorescence analysis; type: protein assay
How it was run: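 Porcine tubulin (kit master mix with buffer, glycerol and GTP) mixed with compound at a 5:50 volume ratio. Placed at once in a fluorimeter at 37 °C. Polymerization followed by incorporation of a fluorescent reporter, read at 460 nm (excitation 340 nm) for about 1 h. Methanol and nocodazole served as controls.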

PtK2 [1] = assay: Effect on microtubular network in Potorous tridactylus PtK2 cells at 4 ug/ml for overnight incubation by DAPI staining analysis; type: functional, cell-based
How it was run: (§1)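 PtK2 cells on glass coverslips incubated overnight with compound or with methanol only. For alpha-tubulin staining, fixed in cold (-20 °C) MeOH/acetone (1:1) for 10 min, then probed with primary antibody. DNA counterstained. Microtubular network, mitotic spindles and chromosome distribution assessed by fluorescence microscopy.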

[2] = Antiproliferative activity against human KB-3-1 cells by MTT assay; type: functional, cell-based
How it was run: (§2)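 Cells kept in supplier-recommended media at 37 °C, 10% CO2. Serial dilutions added to a cell suspension (50,000 per mL) and incubated 5 d alongside blank and solvent controls. MTT then added to 0.5 mg mL^-1 final for 2 h, and formazan precipitate collected by centrifugation. Run as two parallel experiments; activity taken as mean relative to controls set at 100%.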

PtK2 [3] = assay: Effect on mitotic spindle in Potorous tridactylus PtK2 cells at 4 ug/ml for overnight incubation by DAPI staining analysis; type: functional, cell-based; how it was run: as §1
L929 [4] = assay: Effect on spindle formation in mouse L929 cells at 0.6 ug/ml by impedance profiling; type: cell-based
How it was run: (§3)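 L-929 cell cultures incubated with compound while impedance was recorded over time. The time-dependent impedance curves served as a mode-of-action fingerprint and were compared statistically, by cluster analysis, against curves from a set of reference compounds. Controls received methanol.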

[5] = Cytotoxicity against Potorous tridactylus PtK2 cells by MTT assay; type: functional, cell-based; how it was run: as §2
Homo sapiens = species: Homo sapiens; assay: Induction of actin polymerization (unknown origin) at 28 ug/ml after 20 mins by fluorescence analysis
How it was run: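 Pyrene-labelled muscle actin used, with pyrene fluorescence reporting polymerization state. Baseline read 3 min, then compound or methanol added and read a further 20 min. Polymerization then started with 10X actin polymerization buffer and read for 1 h.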

PtK2 [6] = assay: Effect on F-actin cytoskeleton in Potorous tridactylus PtK2 cells at 2 ug/ml for overnight incubation by DAPI staining analysis; type: cell-based
How it was run: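 PtK2 cells grown on glass coverslips and exposed to compound overnight, with methanol-only controls. Fixed in 3.7% formalin for 10 min, permeabilized with 0.1% Triton X-100 for 5 min, then stained with Alexa Fluor 488 phalloidin (1:100) for 1 h. F-actin (green) and DNA (blue) examined by fluorescence microscopy.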

PtK2 [7] = assay: Effect on chromosme distribution in Potorous tridactylus PtK2 cells at 4 ug/ml for overnight incubation by DAPI staining analysis; type: functional, cell-based; how it was run: as §1
L929 [8] = assay: Antiproliferative activity against mouse L929 cells by MTT assay; type: functional, cell-based; how it was run: as §2
L929 [9] = assay: Effect on microtubule polymerization in mouse L929 cells at 0.6 ug/ml by impedance profiling; type: cell-based; how it was run: as §3

Chain of Tubulin (Sus scrofa) (P02550 whole entry, looked up): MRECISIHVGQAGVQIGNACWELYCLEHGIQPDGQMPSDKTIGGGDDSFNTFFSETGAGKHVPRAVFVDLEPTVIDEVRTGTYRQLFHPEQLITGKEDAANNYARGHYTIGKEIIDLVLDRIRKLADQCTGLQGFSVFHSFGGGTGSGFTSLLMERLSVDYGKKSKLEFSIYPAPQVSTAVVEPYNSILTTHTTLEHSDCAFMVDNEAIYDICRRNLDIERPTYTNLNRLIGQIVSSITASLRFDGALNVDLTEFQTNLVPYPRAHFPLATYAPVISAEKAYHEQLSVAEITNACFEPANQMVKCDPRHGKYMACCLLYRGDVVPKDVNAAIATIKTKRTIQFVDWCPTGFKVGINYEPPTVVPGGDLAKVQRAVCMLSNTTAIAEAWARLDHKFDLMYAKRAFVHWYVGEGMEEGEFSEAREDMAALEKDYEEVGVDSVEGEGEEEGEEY
Chain of Tubulin (Sus scrofa) (P02554 whole entry, looked up): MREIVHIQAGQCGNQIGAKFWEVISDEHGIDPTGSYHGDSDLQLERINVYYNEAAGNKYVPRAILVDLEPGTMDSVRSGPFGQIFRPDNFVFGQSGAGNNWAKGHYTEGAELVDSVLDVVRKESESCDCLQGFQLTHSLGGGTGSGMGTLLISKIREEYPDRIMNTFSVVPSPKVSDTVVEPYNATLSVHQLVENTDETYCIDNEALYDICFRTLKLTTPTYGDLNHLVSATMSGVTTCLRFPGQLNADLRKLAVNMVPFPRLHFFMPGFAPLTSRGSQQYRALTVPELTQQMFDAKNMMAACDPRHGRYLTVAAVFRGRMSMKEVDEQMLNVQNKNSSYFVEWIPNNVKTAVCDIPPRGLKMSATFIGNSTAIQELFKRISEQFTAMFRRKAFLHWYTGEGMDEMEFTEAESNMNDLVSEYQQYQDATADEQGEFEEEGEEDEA

Q: Which inhibition (Tubulin (Sus scrofa)) does the source give for `C#CC(=O)O[C@H]1C[C@@H]2CC3(C[C@@H]2C1)OCC(C)(C)CO3` here?
A: The inhibition was “Active”.

Q: And the Activity (PtK2 [1])?
A: The Activity was “Active”.

Q: What about the IC50 [2] of the same molecule?
A: Its IC50 is 21600 nM.

Q: And the Activity (PtK2 [3])?
A: The Activity was “Active”.

Q: And the Activity (L929 [4])?
A: The Activity was “Active”.

Q: What about the IC50 [5] of the same molecule?
A: The IC50 was 3000 nM.

Q: And the Activity (Homo sapiens)?
A: The Activity was “Active”.

Q: And the Activity (PtK2 [6])?
A: Its Activity is “Active”.

Q: What about the Activity (PtK2 [7]) of the same molecule?
A: The Activity was “Active”.

Q: And the IC50 (L929 [8])?
A: Its IC50 is 2200 nM.

Q: What about the Activity (L929 [9]) of the same molecule?
A: The Activity was “Active”.
